Reference: ChEMBL document CHEMBL1157464, “1-[(3-Aryloxy-3-aryl)propyl]-1H-imidazoles, new imidazoles with potent activity against Candida albicans and dermatophytes. Synthesis, structure-activity relationship, and molecular modeling studies” (J Med Chem, 2008)
Values after ≈ are worked out from the molar mass of the structure shown.

How the values were obtained:
Candida albicans [1] = test: Antifungal activity against Candida albicans ATCC 10261 at 35 degC after 48 hrs by broth microdilution test; format: functional
In short: (§1)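 Broth microdilution per NCCLS M27-A2. Stocks in 100% DMSO, diluted in RPMI 1640 with 0.165 M MOPS at pH 7.0; final range 0.25–128 µg/mL. Inoculum 1000–5000 cells/mL from SDA subcultures. […] C. parapsilosis ATCC22019 served as QC strain.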

Candida parapsilosis = test: Antifungal activity against Candida parapsilosis ATCC 22019 at 35 degC after 48 hrs by broth microdilution test; format: functional; in short: as §1
Candida albicans [2] = test: Antifungal activity against Candida albicans ATCC 10261 at 35 degC after 48 to 96 hrs by broth microdilution test; format: functional
In short: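 Minimal fungicidal concentration for Candida. […] MFC is the lowest concentration allowing fewer than two colonies (99% killing).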

Arthrodermataceae [3] = test: Antifungal activity against dermatophytes at 28 degC after 5 days by broth microdilution test; conditions: for MFC: Arthrodermataceae
Arthrodermataceae [4] = test: Antifungal activity against dermatophytes at 28 degC after 7 days by broth microdilution test; format: functional; conditions: 168 h
In short: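 Ten clinical isolates (two M. canis, five M. gypseum, three T. mentagrophytes) tested by NCCLS M38-A broth microdilution in MOPS-buffered RPMI 1640, pH 7.0, over 0.25–128 µg/mL. Conidial/hyphal suspension from PDA slants (28 °C, 7 days) adjusted to 65–70% transmittance at OD530, then diluted 1:50.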

Arthrodermataceae [5] = test: Antifungal activity against dermatophytes at 28 degC after 48 to 96 hrs by broth microdilution test
[6] = Candida albicans, ATCC 10261, 48 h, read-out: MIC
[7] = Candida albicans, ATCC 10261, 48 h, read-out: MIC50
[8] = Candida albicans, ATCC 10261, 48 h, read-out: MIC90
[9] = Lodderomyces parapsilosis, ATCC 22019, 48 h, read-out: MFC
[10] = Lodderomyces parapsilosis, ATCC 22019, 48 h, read-out: MIC
[11] = Candida albicans, ATCC 10261, read-out: MFC

Compound | MIC (Candida albicans [1]; [6]) | MIC50 (Candida albicans [1]; [7]) | MIC90 (Candida albicans [1]; [8]) | MFC (Candida parapsilosis; [9]) | MIC (Candida parapsilosis; [10]) | MFC50 (Candida albicans [2]) | MFC90 (Candida albicans [2]) | MFC (Candida albicans [2]; [11]) | MFC90 (Arthrodermataceae [3]) | MFC (Arthrodermataceae [3]) | MIC (Arthrodermataceae [4]) | MIC50 (Arthrodermataceae [4]) | MIC90 (Arthrodermataceae [4]) | MFC50 (Arthrodermataceae [5]) | MIC (Candida albicans [1]) | MIC90 (Candida albicans [1]) | MFC (Candida parapsilosis) | MIC (Candida parapsilosis) | MFC (Candida albicans [2]) | MIC50 (Candida albicans [1])
Clc1ccc(C(OCCn2ccnc2)c2ccc(Cl)cc2Cl)c(Cl)c1 | > 128 µg/mL | > 128 µg/mL | > 128 µg/mL | 64 µg/mL (≈ 154 µM) | 32 µg/mL (≈ 76.9 µM) | >128 µg/mL | >128 µg/mL | > 128 µg/mL |  |  |  |  |  |  |  |  |  |  |  | 
Clc1ccc(OC(CCn2cncn2)c2ccccc2)c(Cl)c1 (stereo not drawn) | > 128 µg/mL | > 128 µg/mL | > 128 µg/mL | 64 µg/mL (≈ 184 µM) | 32 µg/mL (≈ 91.9 µM) | >128 µg/mL | >128 µg/mL | > 128 µg/mL | 64 µg/mL (≈ 184 µM) | 44.8 µg/mL (≈ 129 µM) | 22.4 µg/mL (≈ 64.3 µM) | 16 µg/mL (≈ 45.9 µM) | 32 µg/mL (≈ 91.9 µM) | 32 µg/mL (≈ 91.9 µM) |  |  |  |  |  | 
OC(CCn1ccnc1)(c1ccccc1)c1ccccc1 | 114 µg/mL (≈ 410 µM) | 128 µg/mL (≈ 460 µM) | 128 µg/mL (≈ 460 µM) | 64 µg/mL (≈ 230 µM) | 32 µg/mL (≈ 115 µM) | 128 µg/mL (≈ 460 µM) | 128 µg/mL (≈ 460 µM) | 128 µg/mL (≈ 460 µM) |  |  |  |  |  |  |  |  |  |  |  | 
Cc1ccc(OC(CCCCn2ccnc2)c2ccc(Cl)cc2)cc1 (stereo not drawn) | 32 µg/mL (≈ 90.2 µM) | 32 µg/mL (≈ 90.2 µM) | 32 µg/mL (≈ 90.2 µM) | 8 µg/mL (≈ 22.5 µM) | 8 µg/mL (≈ 22.5 µM) | 32 µg/mL (≈ 90.2 µM) | 32 µg/mL (≈ 90.2 µM) | 32 µg/mL (≈ 90.2 µM) |  |  |  |  |  |  |  |  |  |  |  | 
Cc1ccc(C(CCn2ccnc2)Oc2ccc(C)cc2C)cc1 (stereo not drawn) | 46.5 µg/mL (≈ 145 µM) | 32 µg/mL (≈ 99.9 µM) | 64 µg/mL (≈ 200 µM) | 32 µg/mL (≈ 99.9 µM) | 8 µg/mL (≈ 25 µM) | 64 µg/mL (≈ 200 µM) | 64 µg/mL (≈ 200 µM) | 62 µg/mL (≈ 193 µM) |  |  |  |  |  |  |  |  |  |  |  | 
CC(C)(C)c1ccc(OC(CCn2ccnc2)c2ccc(Cl)cc2)cc1 (stereo not drawn) | 57.1 µg/mL (≈ 155 µM) | 64 µg/mL (≈ 173 µM) | 64 µg/mL (≈ 173 µM) | 4 µg/mL (≈ 10.8 µM) | 2 µg/mL (≈ 5.42 µM) | 64 µg/mL (≈ 173 µM) | 64 µg/mL (≈ 173 µM) | 64 µg/mL (≈ 173 µM) | 32 µg/mL (≈ 86.7 µM) | 26 µg/mL (≈ 70.5 µM) | 9.2 µg/mL (≈ 24.9 µM) | 8 µg/mL (≈ 21.7 µM) | 16 µg/mL (≈ 43.4 µM) | 16 µg/mL (≈ 43.4 µM) |  |  |  |  |  | 
Cc1ccc(C(CCn2ccnc2)Oc2ccc(C(C)C)cc2)cc1 (stereo not drawn) | 16.6 µg/mL (≈ 49.6 µM) | 16 µg/mL (≈ 47.8 µM) | 32 µg/mL (≈ 95.7 µM) | 16 µg/mL (≈ 47.8 µM) | 2 µg/mL (≈ 5.98 µM) | 32 µg/mL (≈ 95.7 µM) | 64 µg/mL (≈ 191 µM) | 32 µg/mL (≈ 95.7 µM) |  |  |  |  |  |  |  |  |  |  |  | 
Cc1ccc(C(CCn2ccnc2)Oc2c(Cl)cccc2Cl)cc1 (stereo not drawn) | 42 µg/mL (≈ 116 µM) | 8 µg/mL (≈ 22.1 µM) | 128 µg/mL (≈ 354 µM) | 16 µg/mL (≈ 44.3 µM) | 1 µg/mL (≈ 2.77 µM) | 32 µg/mL (≈ 88.6 µM) | 128 µg/mL (≈ 354 µM) | 62.9 µg/mL (≈ 174 µM) |  |  |  |  |  |  |  |  |  |  |  | 
Cc1ccc(OC(CCn2ccnc2)c2ccccc2)cc1 (single isomer, unassigned; (+)) |  |  |  |  |  |  |  |  |  |  |  |  |  |  | 6.5 µg/mL (≈ 22.2 µM) | 8 µg/mL (≈ 27.4 µM) | 8 µg/mL (≈ 27.4 µM) | 1 µg/mL (≈ 3.42 µM) | 14.9 µg/mL (≈ 51 µM) | 
Clc1ccc(OC(CCn2ccnc2)c2ccccc2)c(Cl)c1 (single isomer, unassigned; (-)) |  |  |  |  |  | 32 µg/mL (≈ 92.2 µM) | 32 µg/mL (≈ 92.2 µM) |  |  |  |  |  |  |  | 11.8 µg/mL (≈ 34 µM) | 16 µg/mL (≈ 46.1 µM) | 8 µg/mL (≈ 23 µM) | 1 µg/mL (≈ 2.88 µM) | 28.6 µg/mL (≈ 82.4 µM) | 
Cc1ccc(OC(CCn2ccnc2)c2ccccc2)cc1 (single isomer, unassigned; (-)) |  |  |  |  |  | 64 µg/mL (≈ 219 µM) | 64 µg/mL (≈ 219 µM) |  |  |  |  |  |  |  | 28.3 µg/mL (≈ 96.8 µM) | 64 µg/mL (≈ 219 µM) |  | 2 µg/mL (≈ 6.84 µM) | 51.4 µg/mL (≈ 176 µM) | 16 µg/mL (≈ 54.7 µM)
Clc1ccc(OC(CCn2ccnc2)c2ccccc2)c(Cl)c1 (stereo in doubt; (+)-14a) |  |  |  |  |  |  | 8 µg/mL (≈ 23 µM) |  |  |  |  |  |  |  | 3.2 µg/mL (≈ 9.22 µM) | 4 µg/mL (≈ 11.5 µM) | 4 µg/mL (≈ 11.5 µM) | 0.5 µg/mL (≈ 1.44 µM) | 7.4 µg/mL (≈ 21.3 µM) | 4 µg/mL (≈ 11.5 µM)
CNCCC(Oc1ccc(C(F)(F)F)cc1)c1ccccc1 (stereo not drawn) [FLUOXETINE] |  |  |  |  |  |  |  |  | 64 µg/mL (≈ 207 µM) | 64 µg/mL (≈ 207 µM) | 45 µg/mL (≈ 145 µM) | 32 µg/mL (≈ 103 µM) | 64 µg/mL (≈ 207 µM) | 64 µg/mL (≈ 207 µM) |  |  |  |  |  | 
